≈ marks a conversion by molar mass, not a printed value.
Key:
[1] = system: Mycobacterium tuberculosis; experiment: Antimycobacterial activity against Mycobacterium tuberculosis H37Rv ATCC 27294 after 28 days by colony forming unit determination; assay type: functional; settings: H37Rv ATCC 27294, 672 h
Outline: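 Compounds added to Sula liquid medium as DMSO solutions (DMSO at most 2%), incubated at 37 °C for 28 days. MIC is the lowest concentration giving visible growth inhibition. Activity was confirmed by CFU counts after subculture onto drug-free Löwenstein-Jensen solid medium.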

[2] = system: SH-SY5Y; experiment: Cytotoxicity against human SH-SY5Y cells measured after overnight incubation by MTT assay; assay type: cell-based
Outline: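 SH-SY5Y neuroblastoma cells in phenol-red-free DMEM with 10% FCS, 2 mM L-glutamine, gentamycin and 1% NEAA, 7.5 × 10³ per well. After 24 h at 37 °C, overnight compound exposure in serum-free medium. MTT readout (OD540 minus OD620) against untreated controls; IC50 from dose-response curves. Two independent experiments.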

[3] = system: Mycobacterium kansasii; experiment: Antimycobacterial activity against Mycobacterium kansasii CNTC My 235/80 after 14 days; assay type: functional; settings: CNTC My 235/80, 336 h
[4] = system: PBMC; experiment: Cytotoxicity against human PBMC measured after overnight incubation by MTT assay; assay type: cell-based
Outline: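 Freshly prepared human PBMC in phenol-red-free RPMI-1640 with 10% FCS, 2 mM L-glutamine and gentamycin, 2.0 × 10⁵ cells per well. After 24 h at 37 °C, overnight compound exposure in serum-free medium. MTT for 4 h, formazan in DMSO, OD540 minus OD620. % cytotoxicity versus controls; IC50 from dose-response curves. Two independent experiments.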

[5] = system: Mycobacterium avium; experiment: Antimycobacterial activity against Mycobacterium avium CNTC 330/88 after 14 days; assay type: functional; settings: CNTC 330/88, 336 h
[6] = Selectivity index, ratio of IC50 for human HepG2 cells to MIC for Mycobacterium tuberculosis H37Rv ATCC 27294; assay type: functional
[7] = system: Mycobacterium kansasii; experiment: Antimycobacterial activity against Mycobacterium kansasii CNTC 6509/96 after 21 days; assay type: functional; settings: CNTC 6509/96, 504 h
[8] = system: HepG2; experiment: Cytotoxicity against human HepG2 cells measured after overnight incubation by MTT assay; assay type: cell-based
Outline: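 HepG2 cells in phenol-red-free RPMI-1640 with 10% FCS, 2 mM L-glutamine and gentamycin, seeded at 5 × 10³ per well. After 24 h at 37 °C, cells were exposed overnight to compound in serum-free medium. MTT (2 mg/mL) for 4 h, formazan dissolved in DMSO, read as OD540 minus OD620. % cytotoxicity versus untreated controls; IC50 taken from dose-response curves. Two independent experiments, 4–8 parallel measurements.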

[9] = system: Mycobacterium avium; experiment: Antimycobacterial activity against Mycobacterium avium CNTC 330/88 after 21 days; assay type: functional; settings: CNTC 330/88, 504 h
[10] = system: Mycobacterium kansasii; experiment: Antimycobacterial activity against Mycobacterium kansasii CNTC My 235/80 after 21 days; assay type: functional; settings: CNTC My 235/80, 504 h
[11] = system: Mycobacterium kansasii; experiment: Antimycobacterial activity against Mycobacterium kansasii CNTC 6509/96 after 7 days; assay type: functional; settings: CNTC 6509/96, 168 h
[12] = system: Mycobacterium kansasii; experiment: Antimycobacterial activity against Mycobacterium kansasii CNTC My 235/80 after 7 days; assay type: functional; settings: CNTC My 235/80, 168 h
[13] = system: Mycobacterium kansasii; experiment: Antimycobacterial activity against Mycobacterium kansasii CNTC 6509/96 after 14 days; assay type: functional; settings: CNTC 6509/96, 336 h

| SMILES | MIC [1] | IC50 [2] | MIC [3] | IC50 [4] | MIC [5] | Selectivity Index [6] | MIC [7] | IC50 [8] | MIC [9] | MIC [10] | MIC [11] | MIC [12] | MIC [13] |
| --- | --- | --- | --- | --- | --- | --- | --- | --- | --- | --- | --- | --- | --- |
| CCn1cc(C(=O)O)c(=O)c2cc(F)c(N3CCN(/C=N/NC(=O)c4ccc(C(F)(F)F)cc4)CC3)cc21 | 5 µg/mL (≈ 9.37 µM) | 107 µM | 4 µM (≈ 2.13 µg/mL) | 262 µM | 500 µM (≈ 267 µg/mL) | 3.98 | 8 µM (≈ 4.27 µg/mL) | > 37.3 µM | 500 µM (≈ 267 µg/mL) | 8 µM (≈ 4.27 µg/mL) | 2 µM (≈ 1.07 µg/mL) | 2 µM (≈ 1.07 µg/mL) | 4 µM (≈ 2.13 µg/mL) |
| CCn1cc(C(=O)O)c(=O)c2cc(F)c(N3CCN(/C=N/NC(=O)c4ccc(F)cc4)CC3)cc21 | – | – | 32 µM (≈ 15.5 µg/mL) | > 331 µM | 125 µM (≈ 60.4 µg/mL) | – | 62.5 µM (≈ 30.2 µg/mL) | > 797 µM | 250 µM (≈ 121 µg/mL) | 62.5 µM (≈ 30.2 µg/mL) | 32 µM (≈ 15.5 µg/mL) | 16 µM (≈ 7.74 µg/mL) | 62.5 µM (≈ 30.2 µg/mL) |
| CCn1cc(C(=O)O)c(=O)c2cc(F)c(N3CCN(/C=N/NC(=O)c4cccc(F)c4)CC3)cc21 | 6 µg/mL (≈ 12.4 µM) | > 430 µM | 32 µM (≈ 15.5 µg/mL) | > 393 µM | 125 µM (≈ 60.4 µg/mL) | 31.67 | 32 µM (≈ 15.5 µg/mL) | > 393 µM | 250 µM (≈ 121 µg/mL) | 62.5 µM (≈ 30.2 µg/mL) | 16 µM (≈ 7.74 µg/mL) | 16 µM (≈ 7.74 µg/mL) | 16 µM (≈ 7.74 µg/mL) |
| O=C(N/N=C/NC(=O)c1cnccn1)c1ccc(C(F)(F)F)cc1 | – | – | 250 µM (≈ 84.3 µg/mL) | – | > 1000 µM | – | 500 µM (≈ 169 µg/mL) | > 624 µM | > 1000 µM | 250 µM (≈ 84.3 µg/mL) | 250 µM (≈ 84.3 µg/mL) | 250 µM (≈ 84.3 µg/mL) | 500 µM (≈ 169 µg/mL) |
| O=C(N/N=C/NC(=O)c1cnccn1)c1cccc(F)c1 | – | – | 250 µM (≈ 71.8 µg/mL) | > 305 µM | > 500 µM | – | > 500 µM | > 130 µM | > 500 µM | > 500 µM | 250 µM (≈ 71.8 µg/mL) | 250 µM (≈ 71.8 µg/mL) | > 500 µM |
| Nc1ccc(C(=O)O)c(O)c1 [AMINOSALICYLIC ACID] | 0.2 µg/mL (≈ 1.31 µM) | – | 1000 µM (≈ 153 µg/mL) | – | 32 µM (≈ 4.9 µg/mL) | – | 500 µM (≈ 76.6 µg/mL) | – | 125 µM (≈ 19.1 µg/mL) | > 1000 µM | 32 µM (≈ 4.9 µg/mL) | 125 µM (≈ 19.1 µg/mL) | 125 µM (≈ 19.1 µg/mL) |
| O=C(O)c1cn(C2CC2)c2cc(N3CCNCC3)c(F)cc2c1=O [CIPROFLOXACIN] | 0.5 µg/mL (≈ 1.51 µM) | > 500 µM | 2 µM (≈ 0.663 µg/mL) | > 500 µM | 62.5 µM (≈ 20.7 µg/mL) | 333.33 | 2 µM (≈ 0.663 µg/mL) | > 500 µM | 62.5 µM (≈ 20.7 µg/mL) | 2 µM (≈ 0.663 µg/mL) | 1 µM (≈ 0.331 µg/mL) | 1 µM (≈ 0.331 µg/mL) | 1 µM (≈ 0.331 µg/mL) |
| NNC(=O)c1ccncc1 [ISONIAZID] | 0.01 µg/mL (≈ 0.0729 µM) | – | > 250 µM | 4670 µM | > 250 µM | – | 4 µM (≈ 0.549 µg/mL) | > 1000 µM | > 250 µM | > 250 µM | 2 µM (≈ 0.274 µg/mL) | 250 µM (≈ 34.3 µg/mL) | 4 µM (≈ 0.549 µg/mL) |
| CCn1cc(C(=O)O)c(=O)c2cc(F)c(N3CCNCC3)cc21 [NORFLOXACIN] | 5 µg/mL (≈ 15.7 µM) | > 500 µM | 16 µM (≈ 5.11 µg/mL) | > 500 µM | 125 µM (≈ 39.9 µg/mL) | 31.85 | 8 µM (≈ 2.55 µg/mL) | > 500 µM | 250 µM (≈ 79.8 µg/mL) | 16 µM (≈ 5.11 µg/mL) | 2 µM (≈ 0.639 µg/mL) | 8 µM (≈ 2.55 µg/mL) | 8 µM (≈ 2.55 µg/mL) |
| NC(=O)c1cnccn1 [PYRAZINAMIDE] | – | – | > 1000 µM | – | 500 µM (≈ 61.6 µg/mL) | – | 1000 µM (≈ 123 µg/mL) | – | > 1000 µM | > 1000 µM | 125 µM (≈ 15.4 µg/mL) | 500 µM (≈ 61.6 µg/mL) | 1000 µM (≈ 123 µg/mL) |
